Laboratory results from ChEMBL document CHEMBL1208724, “A new group of oxime carbamates as reversible inhibitors of fatty acid amide hydrolase” (Bioorg Med Chem Lett, 2010).
Activity calls are given as the source filed them.

Tests used:
[1] = target: T1, Fatty-acid amide hydrolase 1 (Mus musculus, UniProt O08914); assay: Inhibition of mouse brain FAAH assessed as conversion of [3H-ethanolamine]AEA to [3H]ethanolamine by scintillation counting
T1 sequence (O08914 whole entry): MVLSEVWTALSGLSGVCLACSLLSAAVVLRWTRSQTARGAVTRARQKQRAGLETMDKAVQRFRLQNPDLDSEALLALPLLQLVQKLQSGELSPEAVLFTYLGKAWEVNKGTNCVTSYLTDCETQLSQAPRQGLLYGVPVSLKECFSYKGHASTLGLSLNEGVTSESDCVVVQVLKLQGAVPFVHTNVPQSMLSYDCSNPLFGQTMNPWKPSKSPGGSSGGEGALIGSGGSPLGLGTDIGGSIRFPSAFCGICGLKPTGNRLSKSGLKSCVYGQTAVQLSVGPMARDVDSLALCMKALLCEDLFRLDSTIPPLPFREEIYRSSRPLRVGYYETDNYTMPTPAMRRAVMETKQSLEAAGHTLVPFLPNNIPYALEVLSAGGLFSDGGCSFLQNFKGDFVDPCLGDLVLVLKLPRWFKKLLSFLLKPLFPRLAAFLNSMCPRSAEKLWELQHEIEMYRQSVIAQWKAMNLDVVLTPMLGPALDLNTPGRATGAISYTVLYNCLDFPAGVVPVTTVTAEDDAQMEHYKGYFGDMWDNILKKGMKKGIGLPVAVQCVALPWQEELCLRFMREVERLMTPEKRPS

[2] = target: Muscarinic acetylcholine receptor M1 (Homo sapiens, UniProt P11229); assay: Displacement of [3H]pirenzepine from human recombinant muscarinic M1 receptor expressed in CHO cells; assay type: cell-based
Sequence of Muscarinic acetylcholine receptor M1 (P11229 whole entry): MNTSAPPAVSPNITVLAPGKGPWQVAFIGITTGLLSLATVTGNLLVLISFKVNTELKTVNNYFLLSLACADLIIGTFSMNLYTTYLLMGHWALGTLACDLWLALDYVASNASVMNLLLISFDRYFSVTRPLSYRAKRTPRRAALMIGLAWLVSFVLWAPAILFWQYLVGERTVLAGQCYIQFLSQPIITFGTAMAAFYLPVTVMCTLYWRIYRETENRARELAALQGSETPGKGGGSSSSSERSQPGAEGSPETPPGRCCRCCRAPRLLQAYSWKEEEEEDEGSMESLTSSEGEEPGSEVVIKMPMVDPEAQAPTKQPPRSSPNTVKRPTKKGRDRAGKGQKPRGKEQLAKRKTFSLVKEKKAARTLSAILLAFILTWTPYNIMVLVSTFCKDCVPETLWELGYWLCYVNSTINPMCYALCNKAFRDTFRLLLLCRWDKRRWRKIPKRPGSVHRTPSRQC

Galanin receptor type 2 = Galanin receptor type 2 (Homo sapiens, UniProt O43603); assay: Displacement of [125I]Galanin from human recombinant GAL2 receptor expressed in CHO cells; assay type: cell-based
[3] = target: 5-hydroxytryptamine receptor 1B (Rattus norvegicus, UniProt P28564); assay: Displacement of [125I]CYP from 5HT1B receptor expressed in rat cerebral cortex; assay type: tissue-based
Sequence of 5-hydroxytryptamine receptor 1B (P28564 whole entry): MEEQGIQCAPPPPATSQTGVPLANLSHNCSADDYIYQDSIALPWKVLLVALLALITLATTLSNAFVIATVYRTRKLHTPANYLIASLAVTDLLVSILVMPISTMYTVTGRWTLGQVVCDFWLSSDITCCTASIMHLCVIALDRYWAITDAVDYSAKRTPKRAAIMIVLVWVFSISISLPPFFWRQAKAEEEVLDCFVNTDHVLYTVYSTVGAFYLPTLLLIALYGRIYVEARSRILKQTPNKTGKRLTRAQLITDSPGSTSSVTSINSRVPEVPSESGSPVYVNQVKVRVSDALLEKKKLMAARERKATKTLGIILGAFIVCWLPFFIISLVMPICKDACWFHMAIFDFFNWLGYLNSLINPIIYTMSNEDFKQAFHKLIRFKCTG

Substance-K receptor = Substance-K receptor (Homo sapiens, UniProt P21452); assay: Displacement of [125I]NKA from human recombinant NK2 receptor expressed in CHO cells; assay type: cell-based
[4] = target: Beta-1 adrenergic receptor (Homo sapiens, UniProt P08588); assay: Displacement of [3H](-)CGP 12177 from human recombinant beta-1 receptor expressed in HEK293 cells; assay type: cell-based
[5] = target: Muscarinic acetylcholine receptor M2 (Homo sapiens, UniProt P08172); assay: Displacement of [3H]AF-DX 384 from human recombinant muscarinic M2 receptor expressed in CHO cells; assay type: cell-based
[6] = target: 5-hydroxytryptamine receptor 1A (Homo sapiens, UniProt P08908); assay: Displacement of [3H]8-OH-DPAT from human recombinant 5HT1A receptor expressed in HEK293 cells; assay type: cell-based
Sequence of 5-hydroxytryptamine receptor 1A (P08908 whole entry): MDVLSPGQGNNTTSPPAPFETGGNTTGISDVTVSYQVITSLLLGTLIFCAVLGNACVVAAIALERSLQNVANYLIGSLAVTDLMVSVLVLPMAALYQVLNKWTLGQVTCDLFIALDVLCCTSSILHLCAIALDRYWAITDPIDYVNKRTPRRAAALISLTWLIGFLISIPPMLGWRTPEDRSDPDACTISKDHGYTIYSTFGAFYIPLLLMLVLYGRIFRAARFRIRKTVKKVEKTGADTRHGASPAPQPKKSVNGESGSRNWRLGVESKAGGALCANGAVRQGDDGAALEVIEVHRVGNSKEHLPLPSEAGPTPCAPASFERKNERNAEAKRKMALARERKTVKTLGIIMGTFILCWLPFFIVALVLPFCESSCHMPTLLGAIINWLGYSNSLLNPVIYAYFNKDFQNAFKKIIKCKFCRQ

[7] = target: 5-hydroxytryptamine receptor 7 (Homo sapiens, UniProt P34969); assay: Displacement of [3H]LSD from human recombinant 5HT7 receptor expressed in CHO cells; assay type: cell-based
B2 bradykinin receptor = B2 bradykinin receptor (Homo sapiens, UniProt P30411); assay: Displacement of [3H]bradykinin from human recombinant bradykinin B2 receptor expressed in CHO cells; assay type: cell-based
[8] = target: 5-hydroxytryptamine receptor 3A (Homo sapiens, UniProt P46098); assay: Displacement of [3H]BRL 43694 from human recombinant 5HT3 receptor expressed in CHO cells; assay type: cell-based
Cannabinoid receptor 2 = Cannabinoid receptor 2 (Mus musculus, UniProt P47936); assay: Inhibition of mouse brain CB2 receptor
[9] = target: Adrenergic receptor alpha-1 (Rattus norvegicus, UniProt P15823+P23944+P43140); assay: Displacement of [3H]prazosine from alpha1 receptor in rat cerebral cortex; assay type: tissue-based
[10] = Displacement of [3H]GABA from GABA receptor in rat cerebral cortex; assay type: tissue-based
[11] = target: 5-hydroxytryptamine receptor 6 (Homo sapiens, UniProt P50406); assay: Displacement of [3H]LSD from human recombinant 5HT6 receptor expressed in CHO cells; assay type: cell-based
[12] = target: Melatonin receptor type 1A (Homo sapiens, UniProt P48039); assay: Displacement of [125I]2-iodomelatonin from human recombinant MT1 receptor expressed in CHO cells; assay type: cell-based
Thromboxane A2 receptor = Thromboxane A2 receptor (Homo sapiens, UniProt P21731); assay: Displacement of [3H]SQ 29548 from human recombinant TXA2 receptor expressed in HEK293 cells; assay type: cell-based
[13] = target: Sodium-dependent dopamine transporter (Homo sapiens, UniProt Q01959); assay: Displacement of [3H]BTCP from human recombinant dopamine transporter expressed in CHO cells; assay type: cell-based
Sequence of Sodium-dependent dopamine transporter (Q01959 whole entry): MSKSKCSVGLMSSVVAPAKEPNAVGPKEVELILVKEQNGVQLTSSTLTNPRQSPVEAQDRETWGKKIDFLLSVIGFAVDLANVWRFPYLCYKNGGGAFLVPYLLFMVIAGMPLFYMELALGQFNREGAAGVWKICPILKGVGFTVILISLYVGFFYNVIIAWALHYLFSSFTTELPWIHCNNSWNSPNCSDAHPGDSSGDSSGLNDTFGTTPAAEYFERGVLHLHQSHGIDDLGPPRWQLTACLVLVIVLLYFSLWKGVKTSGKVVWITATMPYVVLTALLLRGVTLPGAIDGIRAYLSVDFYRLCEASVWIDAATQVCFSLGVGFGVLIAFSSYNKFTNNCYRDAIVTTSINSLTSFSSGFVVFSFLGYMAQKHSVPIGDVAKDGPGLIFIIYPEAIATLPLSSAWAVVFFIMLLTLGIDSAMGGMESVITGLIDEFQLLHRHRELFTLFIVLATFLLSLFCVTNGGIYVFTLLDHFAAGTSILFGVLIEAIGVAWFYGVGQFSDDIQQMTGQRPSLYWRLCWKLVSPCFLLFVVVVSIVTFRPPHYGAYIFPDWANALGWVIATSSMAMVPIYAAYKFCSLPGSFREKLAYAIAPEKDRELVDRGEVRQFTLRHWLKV

Adenosine receptor A1 = Adenosine receptor A1 (Homo sapiens, UniProt P30542); assay: Displacement of [3H]DPCPX from human recombinant A1 receptor expressed in CHO cells; assay type: cell-based
Nociceptin receptor = Nociceptin receptor (Homo sapiens, UniProt P41146); assay: Displacement of [3H]nociceptin from human recombinant ORL1 receptor expressed in H recombinant HEK293 cells; assay type: cell-based
[14] = Displacement of [125I]Tyr11-somatostatin-14 from human recombinant sst receptor expressed in AtT-20 cells; assay type: cell-based; settings: att20
Adenosine receptor A2a = Adenosine receptor A2a (Homo sapiens, UniProt P29274); assay: Displacement of [3H]CGS21680 from human recombinant A2A receptor expressed in HEK293 cells; assay type: cell-based
Sequence of Adenosine receptor A2a (P29274 whole entry): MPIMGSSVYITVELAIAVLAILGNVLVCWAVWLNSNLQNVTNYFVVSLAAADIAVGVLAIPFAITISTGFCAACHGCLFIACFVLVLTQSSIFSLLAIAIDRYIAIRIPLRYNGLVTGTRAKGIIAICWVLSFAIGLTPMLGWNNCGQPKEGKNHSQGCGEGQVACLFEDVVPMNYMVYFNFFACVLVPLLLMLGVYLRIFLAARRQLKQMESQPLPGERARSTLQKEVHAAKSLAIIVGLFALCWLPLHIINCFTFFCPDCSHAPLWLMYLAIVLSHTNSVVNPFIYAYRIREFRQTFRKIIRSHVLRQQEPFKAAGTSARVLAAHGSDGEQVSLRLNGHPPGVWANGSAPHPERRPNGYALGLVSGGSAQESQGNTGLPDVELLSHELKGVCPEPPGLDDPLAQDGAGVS

[15] = target: C-X-C chemokine receptor type 2 (Homo sapiens, UniProt P25025); assay: Displacement of [125I]IL-8 from human recombinant CXCR2 receptor expressed in HEK293 cells; assay type: cell-based
[16] = target: Small conductance calcium-activated potassium channel protein 1 (Rattus norvegicus, UniProt P70606); assay: Displacement of [125I]apamin from SK+Ca channel in rat cerebral cortex; assay type: tissue-based
[17] = target: Muscarinic acetylcholine receptor M3 (Homo sapiens, UniProt P20309); assay: Displacement of [3H]4-DAMP from human recombinant muscarinic M3 receptor expressed in CHO cells; assay type: cell-based
Sequence of Muscarinic acetylcholine receptor M3 (P20309 whole entry): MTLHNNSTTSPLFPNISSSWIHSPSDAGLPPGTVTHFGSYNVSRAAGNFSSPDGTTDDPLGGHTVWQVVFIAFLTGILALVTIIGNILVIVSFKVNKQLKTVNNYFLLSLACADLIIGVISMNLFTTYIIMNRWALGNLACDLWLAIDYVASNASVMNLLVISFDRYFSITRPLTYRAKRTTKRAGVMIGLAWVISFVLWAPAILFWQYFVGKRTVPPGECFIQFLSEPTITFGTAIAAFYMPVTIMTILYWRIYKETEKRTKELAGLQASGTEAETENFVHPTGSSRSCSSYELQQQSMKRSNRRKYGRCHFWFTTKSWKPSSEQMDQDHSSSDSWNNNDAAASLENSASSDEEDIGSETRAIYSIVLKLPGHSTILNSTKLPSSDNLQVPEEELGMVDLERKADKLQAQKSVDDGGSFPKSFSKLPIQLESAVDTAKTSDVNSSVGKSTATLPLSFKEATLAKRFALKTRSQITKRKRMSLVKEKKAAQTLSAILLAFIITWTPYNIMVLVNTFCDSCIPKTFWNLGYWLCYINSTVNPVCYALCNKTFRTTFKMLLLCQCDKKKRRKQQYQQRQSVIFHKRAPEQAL

[18] = Displacement of [3H]DADLE from human recombinant delta 2 opioid receptor expressed in CHO cells; assay type: cell-based
Histamine H2 receptor = Histamine H2 receptor (Homo sapiens, UniProt P25021); assay: Displacement of [125I]APT from human recombinant histamine H2 receptor expressed in CHO cells; assay type: cell-based
Sequence of Histamine H2 receptor (P25021 whole entry): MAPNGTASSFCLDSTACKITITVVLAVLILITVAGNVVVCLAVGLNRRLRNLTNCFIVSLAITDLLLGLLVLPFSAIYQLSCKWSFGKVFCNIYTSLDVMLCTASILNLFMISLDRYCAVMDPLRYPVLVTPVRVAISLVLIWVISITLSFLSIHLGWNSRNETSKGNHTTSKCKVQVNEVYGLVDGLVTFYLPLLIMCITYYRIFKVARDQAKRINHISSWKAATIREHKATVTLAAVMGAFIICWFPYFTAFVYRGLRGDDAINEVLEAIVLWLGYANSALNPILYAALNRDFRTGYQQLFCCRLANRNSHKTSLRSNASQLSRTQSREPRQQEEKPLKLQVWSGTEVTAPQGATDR

[19] = target: Adrenergic receptor alpha-2 (Rattus norvegicus, UniProt P22086+P19328+P22909); assay: Displacement of [3H][…] from alpha2 receptor in rat cerebral cortex; assay type: tissue-based
[20] = target: Beta-2 adrenergic receptor (Homo sapiens, UniProt P07550); assay: Displacement of [3H](-)CGP 12177 from human recombinant beta2 receptor expressed in CHO cells; assay type: cell-based
Mu-type opioid receptor = Mu-type opioid receptor (Homo sapiens, UniProt P35372); assay: Displacement of [3H]DAMGO from human recombinant mu opioid receptor expressed in HEK293 cells; assay type: cell-based
[21] = target: Transient receptor potential cation channel subfamily V member 1 (Mus musculus, UniProt Q704Y3); assay: Inhibition of mouse TRPV1 receptor
[22] = target: N-acyl-phosphatidylethanolamine-hydrolyzing phospholipase D (Mus musculus, UniProt Q8BH82); assay: Inhibition of mouse NAPEPLD
[23] = target: 5-hydroxytryptamine receptor 5A (Homo sapiens, UniProt P47898); assay: Displacement of [3H]LSD from human recombinant 5HT5A receptor expressed in CHO cells; assay type: cell-based
[24] = target: Kappa-type opioid receptor (Rattus norvegicus, UniProt P34975); assay: Displacement of [3H]U69593 from rat recombinant kappa opioid receptor expressed in CHO cells; assay type: cell-based
D(2) dopamine receptor = D(2) dopamine receptor (Homo sapiens, UniProt P14416); assay: Displacement of [3H]spiperone from human recombinant dopamine D2S receptor expressed in HEK293 cells; assay type: cell-based
[25] = Displacement of [125I]VIP from human recombinant VIP receptor expressed in H recombinant CHO cells; assay type: cell-based
[26] = target: Cholecystokinin receptor type A (Homo sapiens, UniProt P32238); assay: Displacement of [125I]CCK-8 from human recombinant CCKA receptor expressed in CHO cells; assay type: cell-based
Sequence of Cholecystokinin receptor type A (P32238 whole entry): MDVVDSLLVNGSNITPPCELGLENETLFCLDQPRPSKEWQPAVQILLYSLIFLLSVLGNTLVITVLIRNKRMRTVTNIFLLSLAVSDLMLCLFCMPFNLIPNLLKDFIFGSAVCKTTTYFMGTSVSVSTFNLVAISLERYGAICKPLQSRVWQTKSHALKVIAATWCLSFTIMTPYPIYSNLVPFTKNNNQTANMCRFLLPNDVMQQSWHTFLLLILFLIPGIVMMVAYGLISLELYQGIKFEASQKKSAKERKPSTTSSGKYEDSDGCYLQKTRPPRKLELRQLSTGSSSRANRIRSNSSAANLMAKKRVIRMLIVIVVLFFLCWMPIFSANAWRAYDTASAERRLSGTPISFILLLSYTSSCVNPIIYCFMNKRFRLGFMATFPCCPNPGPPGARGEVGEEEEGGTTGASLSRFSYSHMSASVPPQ

[27] = target: Voltage-gated L-type calcium channel (Rattus norvegicus, UniProt P22002+Q02485+P27732); assay: Displacement of [3H](-)D 888 from L-type calcium channel in rat cerebral cortex; assay type: tissue-based
Melanocortin receptor 4 = Melanocortin receptor 4 (Homo sapiens, UniProt P32245); assay: Displacement of [125I]NDP-a-MSH from human recombinant MC4 receptor expressed in CHO cells; assay type: cell-based
Sequence of Melanocortin receptor 4 (P32245 whole entry): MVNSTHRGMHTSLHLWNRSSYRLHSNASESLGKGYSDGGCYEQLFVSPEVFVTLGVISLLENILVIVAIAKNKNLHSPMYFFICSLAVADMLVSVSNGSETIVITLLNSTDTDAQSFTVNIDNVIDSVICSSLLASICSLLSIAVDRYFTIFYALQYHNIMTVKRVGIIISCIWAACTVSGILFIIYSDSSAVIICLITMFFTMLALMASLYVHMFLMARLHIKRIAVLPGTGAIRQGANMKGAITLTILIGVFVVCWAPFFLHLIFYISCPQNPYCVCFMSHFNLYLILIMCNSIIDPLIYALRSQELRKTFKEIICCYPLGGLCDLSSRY

Adenosine receptor A3 = Adenosine receptor A3 (Homo sapiens, UniProt P0DMS8); assay: Displacement of [3H]AB-MECA from human recombinant A3 receptor expressed in HEK293 cells; assay type: cell-based
[28] = Displacement of [3H]flunitrazepam from BZD receptor in rat cerebral cortex; assay type: tissue-based
[29] = target: C-C chemokine receptor type 1 (Homo sapiens, UniProt P32246); assay: Displacement of [125I]MIP-1a from human recombinant CCR1 receptor expressed in HEK293 cells; assay type: cell-based
[30] = Inhibition of mouse brain AMT
Histamine H1 receptor = Histamine H1 receptor (Homo sapiens, UniProt P35367); assay: Displacement of [3H]pyrilamine from human recombinant histamine H1 receptor expressed in HEK293 cells; assay type: cell-based
Sequence of Histamine H1 receptor (P35367 whole entry): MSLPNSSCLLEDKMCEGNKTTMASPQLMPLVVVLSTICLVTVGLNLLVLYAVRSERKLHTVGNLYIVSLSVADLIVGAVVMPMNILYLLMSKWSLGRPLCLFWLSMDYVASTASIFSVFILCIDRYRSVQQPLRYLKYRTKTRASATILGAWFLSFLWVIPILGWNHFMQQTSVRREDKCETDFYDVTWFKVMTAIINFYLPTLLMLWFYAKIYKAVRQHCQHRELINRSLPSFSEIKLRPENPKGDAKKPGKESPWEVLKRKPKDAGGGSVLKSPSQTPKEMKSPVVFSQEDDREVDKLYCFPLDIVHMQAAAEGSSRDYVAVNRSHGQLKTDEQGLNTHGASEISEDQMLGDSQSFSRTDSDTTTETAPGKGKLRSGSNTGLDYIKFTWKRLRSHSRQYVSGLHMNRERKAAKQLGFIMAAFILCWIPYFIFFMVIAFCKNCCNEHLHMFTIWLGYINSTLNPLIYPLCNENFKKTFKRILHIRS

[31] = target: Neurotensin receptor type 1 (Homo sapiens, UniProt P30989); assay: Displacement of [125I]Tyr3-neurotensin from human recombinant NT1 receptor expressed in H recombinant CHO cells; assay type: cell-based
[32] = target: Type-1 angiotensin II receptor (Homo sapiens, UniProt P30556); assay: Displacement of [125I][Sar1,Ile8]-AT II from human recombinant AT1 receptor expressed in HEK293 cells; assay type: cell-based
[33] = target: 5-hydroxytryptamine receptor 2A (Homo sapiens, UniProt P28223); assay: Displacement of [3H]Ketanserin from human recombinant 5HT2A receptor expressed in HEK293 cells; assay type: cell-based
Sequence of 5-hydroxytryptamine receptor 2A (P28223 whole entry): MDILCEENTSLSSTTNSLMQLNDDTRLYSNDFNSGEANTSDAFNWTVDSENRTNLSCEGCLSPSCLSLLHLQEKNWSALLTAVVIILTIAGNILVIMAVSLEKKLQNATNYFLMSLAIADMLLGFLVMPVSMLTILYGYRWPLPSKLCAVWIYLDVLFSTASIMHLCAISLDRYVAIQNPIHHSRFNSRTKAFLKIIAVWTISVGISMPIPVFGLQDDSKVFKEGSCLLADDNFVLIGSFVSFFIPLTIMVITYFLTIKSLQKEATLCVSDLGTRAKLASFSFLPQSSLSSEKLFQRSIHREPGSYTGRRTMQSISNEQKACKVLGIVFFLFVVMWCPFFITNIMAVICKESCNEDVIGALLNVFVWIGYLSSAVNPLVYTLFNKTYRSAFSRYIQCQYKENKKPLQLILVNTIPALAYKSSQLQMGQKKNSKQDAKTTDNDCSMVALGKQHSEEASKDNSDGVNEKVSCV

[34] = target: Neuropeptide Y receptor type 2 (Homo sapiens, UniProt P49146); assay: Displacement of [125I]peptide YY from human recombinant Y2 receptor expressed in KAN-TS cells; assay type: cell-based
Vasopressin V1a receptor = Vasopressin V1a receptor (Homo sapiens, UniProt P37288); assay: Displacement of [3H]AVP from human recombinant V1a receptor expressed in H recombinant CHO cells; assay type: cell-based
Neuromedin-K receptor = Neuromedin-K receptor (Homo sapiens, UniProt P29371); assay: Displacement of [3H]SR 142801 from human recombinant NK3 receptor expressed in CHO cells; assay type: cell-based
Cannabinoid receptor 1 = Cannabinoid receptor 1 (Mus musculus, UniProt P47746); assay: Inhibition of mouse brain CB1 receptor
[35] = target: Neuropeptide Y receptor type 1 (Homo sapiens, UniProt P25929); assay: Displacement of [125I]peptide YY from human recombinant Y1 receptor expressed in […] cell
[36] = target: Fatty-acid amide hydrolase 1 (Mus musculus) (UniProt O08914); assay: Inhibition of mouse brain FAAH assessed as residual activity
In short: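 FAAH was pre-incubated 20 min with an excess of inhibitor, then dialyzed 18 h at 4 °C against 20 mM Tris–HCl (pH 7.0). Residual activity was assayed before and after dialysis and compared with untreated controls. In a separate run, enzyme was pre-incubated with inhibitor at room temperature for 0–60 min before substrate turnover was measured. Values are means ± S.D. of three independent experiments.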

[37] = target: Sodium-dependent serotonin transporter (Homo sapiens, UniProt P31645); assay: Displacement of [3H]imipramine from human recombinant 5HT transporter expressed in CHO cells; assay type: cell-based
D(1A) dopamine receptor = D(1A) dopamine receptor (Homo sapiens, UniProt P21728); assay: Displacement of [3H]SCH 23390 from human recombinant dopamine D1 receptor expressed in CHO cells; assay type: cell-based
Endothelin-1 receptor = Endothelin-1 receptor (Homo sapiens, UniProt P25101); assay: Displacement of [125I]endothelin-1 from human recombinant ETA receptor expressed in CHO cells; assay type: cell-based

C/C(=N\OC(=O)Nc1cccc2ccccc12)c1ccc(-c2cccs2)s1
> 1 µM: IC50 [1]

C/C(=N\OC(=O)Nc1ccc2sccc2c1)c1cccc(-c2ccccc2)c1
0.232 µM: IC50 [1]

C/C(=N\OC(=O)Nc1ccccc1)c1cccc(-c2cccs2)c1
0.1 µM: IC50 [30]
10 µM: IC50 (Cannabinoid receptor 2)
active: inhibition [36]
0.008 µM: IC50 [1]
> 10 µM: IC50 [2] | IC50 (Galanin receptor type 2) | IC50 [3] | IC50 (Substance-K receptor) | IC50 [4] | IC50 [5] | IC50 [7] | IC50 (B2 bradykinin receptor) | IC50 [8] | IC50 [9] | IC50 [10] | IC50 [11] | IC50 [12] | IC50 (Thromboxane A2 receptor) | IC50 [13] | IC50 (Adenosine receptor A1) | IC50 (Nociceptin receptor) | IC50 [14] | IC50 (Adenosine receptor A2a) | IC50 [15] | IC50 [16] | IC50 [17] | IC50 (Histamine H2 receptor) | IC50 [19] | IC50 [20] | IC50 (Mu-type opioid receptor) | IC50 [21] | IC50 [22] | IC50 [24] | IC50 (D(2) dopamine receptor) | IC50 [25] | IC50 [27] | IC50 (Melanocortin receptor 4) | IC50 [29] | IC50 (Histamine H1 receptor) | IC50 [31] | IC50 [32] | IC50 [33] | IC50 [34] | IC50 (Vasopressin V1a receptor) | IC50 (Neuromedin-K receptor) | IC50 (Cannabinoid receptor 1) | IC50 [35] | IC50 [37] | IC50 (D(1A) dopamine receptor) | IC50 (Endothelin-1 receptor)
1 µM: IC50 [6] | IC50 [18] | IC50 [23] | IC50 [26] | IC50 (Adenosine receptor A3) | IC50 [28]

C/C(=N\OC(=O)Nc1ccc(F)cc1)c1cccc(-c2ccccc2)c1
0.017 µM: IC50 [1]

C/C(=N\OC(=O)N(C)C)c1ccc(-c2ccccc2)cc1
> 50 µM: IC50 [1]

C/C(=N\OC(=O)Nc1ccccc1)c1cccc(-c2cccc(C(=O)NC(=O)Nc3ccccc3)c2)c1
> 25 µM: IC50 [1]

C/C(=N\OC(=O)Nc1cccc2ccccc12)c1ccc(-c2ccccc2)cc1
0.401 µM: IC50 [1]

COc1ccc(NC(=O)O/N=C(\C)c2cccc(-c3ccccc3)c2)cc1
0.028 µM: IC50 [1]

C/C(=N\OC(=O)Nc1cccc2ccccc12)c1ccc(-n2c(C)ccc2C)cc1
> 1 µM: IC50 [1]

C/C(=N\OC(=O)N(c1ccccc1)c1ccccc1)c1cccc(-c2ccccc2)c1
> 50 µM: IC50 [1]
